Screening data deposited in PubChem BioAssay by Sanford-Burnham Center for Chemical Genomics.
In the library only some 1.1% were active in any assay of this set; here they are far more common.
G6PDH counter = inhibits Leuconostoc G6PDH, flagging false hits in G6PDH-based assays; hit rate 0.12% among 200,000; inhibition, % at 5 µM; Purified L. mesenteroides G6PDH, diaphorase/resazurin coupled fluorescence, 45 min; in the data active = inhibition above about 50%
PMI act = phosphomannose isomerase (human) activation; purified human PMI, coupled resazurin fluorescence, 20 min; active compounds read high; 1 = vehicle control, 0 substrate-free wells; AID 1214; hit rate 0.005% among 190,000; activation factor at 20 µM; P34949;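 active = activation factor of 2 or more at 20 µM, relative to plate controls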
Target sequence (P34949 whole entry, looked up): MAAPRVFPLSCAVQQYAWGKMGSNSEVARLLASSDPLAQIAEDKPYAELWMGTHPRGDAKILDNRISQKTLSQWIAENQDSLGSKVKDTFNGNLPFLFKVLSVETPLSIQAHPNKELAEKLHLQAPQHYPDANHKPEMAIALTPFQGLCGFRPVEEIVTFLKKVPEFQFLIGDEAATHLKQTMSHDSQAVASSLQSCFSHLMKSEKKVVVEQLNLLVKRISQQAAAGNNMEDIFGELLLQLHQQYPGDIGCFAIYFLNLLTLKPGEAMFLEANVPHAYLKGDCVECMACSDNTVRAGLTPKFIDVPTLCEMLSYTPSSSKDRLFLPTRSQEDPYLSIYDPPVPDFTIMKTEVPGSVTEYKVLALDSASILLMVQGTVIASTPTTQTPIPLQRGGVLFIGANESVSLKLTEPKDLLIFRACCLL
Diaph inh CS = counter-screen for diaphorase-based assays: diaphorase inhibitors and chemical oxidizers; diaphorase resazurin-to-resorufin fluorescence, NADH, 16 min; bacterial (C. kluyveri) enzyme, not human; inhibition, % at 20 µM; hit rate 0.69% among 190,000; AID 1217;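 active = primary screen inhibition at 20 µM above a set limit, cut at about 50% in these data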;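 also: plate controls were DMSO with full reaction for no effect and wells lacking NADH for full effect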
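Assay system – diaphorase enzyme from Clostridium kluyveri · Amount – diaphorase 0.14 U/mL (working solution) · Times – reaction incubation of 16 min at room temperature · Controls – No-NADH positive control and DMSO neutral control · Signal – resorufin fluorescence 544/590 nm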
Diaphorase act = activates diaphorase or chemically reduces, flagging diaphorase assay artifacts; Diaphorase/resazurin coupled assay, resorufin fluorescence, 16 min; active compounds read high; 1 = vehicle wells, 0 = NADH-free wells; activation factor at 20 µM; hit rate 0.005% among 190,000; AID 1229;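 active = diaphorase activity raised at least twofold by the compound at 20 µM; inactive = activation factor below 2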
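Material: Purified diaphorase enzyme from Clostridium kluyveri | Buffer or medium: 50 mM HEPES pH 7.4 with 4.542 mM MgCl2, 0.005% Tween 20 | Times: 16 min enzyme reaction, ambient temperature | Signal: Red resorufin fluorescence at 544/590 nm excitation/emission | Measure: Increased resorufin signal from activators or reducing compounds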
PMI act satM6P = activators of human phosphomannose isomerase at near-saturating mannose 6-phosphate; P34949; coupled PMI enzyme assay, resazurin fluorescence, 20 min; active compounds read high; 1 = untreated enzyme, 0 = substrate-free blank; activation factor at 20 µM; hit rate 0.34% among 190,000; AID 1216;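 active = activation factor of 2 or more at 20 µM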
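assay system = human phosphomannose isomerase with PGI, G6PDH, diaphorase coupling enzymes | quantity = 15 ng/mL PMI | incubation = enzyme reaction with compound 20 min at room temperature | medium = HEPES pH 7.4 buffer with MgCl2 and Tween-20 | compound dosing = one concentration, 20 µM, in 1% DMSO | measured by = Diaphorase-driven resazurin-to-resorufin fluorescence, excitation 544, emission 590 nm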
Numbers without * were called inactive.

What do the screens show for `COc1cccc(C2c3[nH]c4ccccc4c3CCN2Cc2ncc[nH]2)c1` (stereo unspecified)?
G6PDH counter: 8; PMI act: 1; Diaph inh CS: -6; Diaphorase act: 1.1; PMI act satM6P: 1

How did O=C(/C=C/c1ccc(O)c(O)c1)c1ccc(S(=O)(=O)N2CCCCCC2)cc1 do in these assays?
G6PDH counter: 6; PMI act: 0.3; Diaph inh CS: 52*; Diaphorase act: 0.5; PMI act satM6P: 0.7

Results for Cc1cc2oc(=O)cc(Cn3nnc(-c4ccc(Cl)cc4)n3)c2cc1C(C)C ?
G6PDH counter: 4; PMI act: 0.9; Diaph inh CS: 7; Diaphorase act: 0.9; PMI act satM6P: 0.9

Results for CSCCC(NS(=O)(=O)c1ccc(Cl)cc1)C(=O)OCC(=O)c1ccc(F)cc1 (stereo unspecified) ?
G6PDH counter: 8; PMI act: 0.7; Diaph inh CS: 21; Diaphorase act: 0.8; PMI act satM6P: 0.9

What do the screens show for `O=C(O)c1cccc(Cn2c(Cl)c(/C=N/Nc3ccccc3)sc2=O)c1`?
G6PDH counter: 5; PMI act: 1.6; Diaph inh CS: 20; Diaphorase act: 0.8; PMI act satM6P: 2.5*

How did COc1ccc2nc(-c3ccco3)c(-c3ccco3)nc2c1 do in these assays?
G6PDH counter: 25; PMI act: 1.1; Diaph inh CS: 78*; Diaphorase act: 0.2; PMI act satM6P: 1.4

What do the screens show for `CCNc1nc(NC(C)(C)C)nc(SCC(N)=O)n1`?
G6PDH counter: 12; PMI act: 1; Diaph inh CS: 13; Diaphorase act: 0.9; PMI act satM6P: 0.9

Results for Cc1nc2ccc(NC(=S)NCCCO)cc2nc1C ?
G6PDH counter: 56*; PMI act: 1.3; Diaph inh CS: 25; Diaphorase act: 0.7; PMI act satM6P: 1

Results for Oc1ccc(CN2CCN(c3ccccc3)CC2)c2cccnc12 ?
G6PDH counter: 19; PMI act: 0.6; Diaph inh CS: 66*; Diaphorase act: 0.3; PMI act satM6P: 0.5

What do the screens show for `COc1ccc(CCNC(=O)C(=O)NCc2ccc(Cl)cc2)cc1OC`?
G6PDH counter: 2; PMI act: 1.1; Diaph inh CS: -15; Diaphorase act: 1.2; PMI act satM6P: 1.1

What do the screens show for `S=c1[nH]nc(-c2cccs2)n1/N=C/c1c(Cl)cccc1Cl`?
G6PDH counter: 2; PMI act: 0.8; Diaph inh CS: 7; Diaphorase act: 0.9; PMI act satM6P: 1

Results for Oc1ccc(F)c2cccnc12 ?
G6PDH counter: 65*; PMI act: 0.5; Diaph inh CS: 50*; Diaphorase act: 0.5; PMI act satM6P: 0.3

Results for O=C(NC(Cc1ccccc1)C(=O)O)/C(=C/c1ccc(F)cc1)NC(=O)c1ccccc1 (stereo unspecified) ?
G6PDH counter: 17; PMI act: 1; Diaph inh CS: 7; Diaphorase act: 0.9; PMI act satM6P: 1.1

Results for Oc1c(C(Nc2nc3ccccc3s2)c2ccco2)ccc2cccnc12 (stereo unspecified) ?
G6PDH counter: 1; PMI act: 1; Diaph inh CS: 19; Diaphorase act: 0.8; PMI act satM6P: 0.7

How did COc1cc(C(=O)NC(=S)NNC(=O)c2cnccn2)cc(OC)c1OC do in these assays?
G6PDH counter: -8; PMI act: 0.9; Diaph inh CS: 51*; Diaphorase act: 0.5; PMI act satM6P: 1.3

How did CCN(CC)S(=O)(=O)c1cccc(-c2n[nH]c(=S)n2/N=C/c2ccc(OC(F)F)cc2)c1 do in these assays?
G6PDH counter: -24; PMI act: 0.8; Diaph inh CS: 53*; Diaphorase act: 0.5; PMI act satM6P: 0.9

What do the screens show for `Cc1c(N)c(C(C)(C)C)cc(C(C)(C)C)c1[N+](=O)[O-]`?
G6PDH counter: 13; PMI act: 0.9; Diaph inh CS: 23; Diaphorase act: 0.8; PMI act satM6P: 1

Results for COc1ccc(OC)c(Nc2nc(=O)c3cccnc3s2)c1 ?
G6PDH counter: 28; PMI act: 0.3; Diaph inh CS: 65*; Diaphorase act: 0.3; PMI act satM6P: 0.6

What do the screens show for `Cc1ccc(-c2csc3nc[nH]c(=S)c23)cc1`?
G6PDH counter: 9; PMI act: 1.1; Diaph inh CS: 70*; Diaphorase act: 0.3; PMI act satM6P: 1.1

What do the screens show for `COc1ccccc1CNCc1cc(OC)c(OC)c(OC)c1`?
G6PDH counter: 5; PMI act: 1.1; Diaph inh CS: 7; Diaphorase act: 0.9; PMI act satM6P: 1.1

Results for Cc1cc(O)c(C=Nc2ccc(Cl)cn2)c(=O)o1 ?
G6PDH counter: 3; PMI act: 1.3; Diaph inh CS: 10; Diaphorase act: 0.9; PMI act satM6P: 1.6

How did O=C(Nc1ccc(C(=O)N2CCOCC2)cc1)c1cccs1 do in these assays?
G6PDH counter: 14; PMI act: 1.1; Diaph inh CS: -12; Diaphorase act: 1.1; PMI act satM6P: 1.2

Results for O=[N+]([O-])c1cccc(/C=N/n2c(C3CCCCC3)n[nH]c2=S)c1 ?
G6PDH counter: -35; PMI act: 0.9; Diaph inh CS: 26; Diaphorase act: 0.7; PMI act satM6P: 0.9

Results for CCOc1cc([N+](=O)[O-])cc(/C=C2/NC(=O)N(Cc3ccccc3F)C2=O)c1O ?
G6PDH counter: 7; PMI act: 0.9; Diaph inh CS: 56*; Diaphorase act: 0.4; PMI act satM6P: 0.7

What do the screens show for `CC1=Nc2nc(N3CCCCC3)c(C#N)c3c4c(nc(c23)N1)N(c1ccc(C(C)C)cc1)C(=O)C4`?
G6PDH counter: 12; PMI act: 0.4; Diaph inh CS: 81*; Diaphorase act: 0.2; PMI act satM6P: 0.4

What do the screens show for `Oc1ccc(CN2CCCCC2)c2cccnc12`?
G6PDH counter: 50*; PMI act: 0.6; Diaph inh CS: 58*; Diaphorase act: 0.4; PMI act satM6P: 0.5

What do the screens show for `O=c1c(O[C@@H]2O[C@H](CO)[C@@H](O)[C@H](O)[C@H]2O)c(-c2ccc(O)c(O)c2)oc2cc(O)cc(O)c12`?
G6PDH counter: 34; PMI act: 0.4; Diaph inh CS: 77*; Diaphorase act: 0.2; PMI act satM6P: 0.6

How did O=C(CCN1CCCCC1)NNC(=S)NC(=O)c1ccc(Br)cc1 do in these assays?
G6PDH counter: 4; PMI act: 0.9; Diaph inh CS: 34; Diaphorase act: 0.7; PMI act satM6P: 0.9

What do the screens show for `N#Cc1cc2c([nH]c1=S)CCCC2`?
G6PDH counter: 1; PMI act: 1.8; Diaph inh CS: -42; Diaphorase act: 1.4; PMI act satM6P: 2*

How did CC(C)c1ccc(S(=O)(=O)/N=C2/C=CC(=O)c3ccccc32)cc1 do in these assays?
G6PDH counter: 55*; PMI act: 0.7; Diaph inh CS: 31; Diaphorase act: 0.7; PMI act satM6P: 0.6

Results for COc1ccc(CC(=O)NNC(=O)c2cnccn2)cc1 ?
G6PDH counter: 8; PMI act: 0.8; Diaph inh CS: 26; Diaphorase act: 0.7; PMI act satM6P: 0.8
